According to ChEMBL document CHEMBL4325889, “Natural products hybrids: 3,5,4'-Trimethoxystilbene-5,6,7-trimethoxyflavone chimeric analogs as potential cytotoxic agents against diverse human cancer cells” (Eur J Med Chem, 2019):

How the values were obtained:
Assay type in all cases: functional
HL-60(TB) = experiment: Growth inhibition of human HL-60(TB) cells at 10 uM after 48 hrs by SRB assay relative to control; details: HL-60, 48 h, read-out: GI
How it was run: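 Run at NCI under its standard single-dose protocol against a leukemia cell panel. Cells were exposed to 10 µM; growth was read by sulforhodamine B staining of cellular protein and expressed as % growth inhibition versus untreated control. Values above 100% mean the cell population fell below the starting count (cytocidal). Each value is the average of duplicates.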

K562 = experiment: Growth inhibition of human K562 cells at 10 uM after 48 hrs by SRB assay relative to control; details: K562, 48 h, read-out: GI
How it was run: (§1)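 Screened at the National Cancer Institute by the standard NCI protocol using the sulforhodamine B assay, which measures cellular protein. Single dose of 10 µM. Result is percent growth inhibition; values above 100% mean cell number fell below the initial population. Values are the average of duplicates.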

MOLT-4 = experiment: Growth inhibition of human MOLT4 cells at 10 uM after 48 hrs by SRB assay relative to control; details: MOLT-4, 48 h, read-out: GI; how it was run: as §1
SR = experiment: Growth inhibition of human SR cells at 10 uM after 48 hrs by SRB assay relative to control; details: read-out: GI
How it was run: (§2)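 NCI screen against its human cancer cell line panel by the standard NCI protocol, SRB protein stain. Single dose of 10 μM. Percent growth inhibition versus control; values above 100% mean the cell population fell below the starting number. Each value is the mean of duplicates.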

A549 = experiment: Growth inhibition of human A549 cells at 10 uM after 48 hrs by SRB assay relative to control; details: A549, 48 h, read-out: GI; how it was run: as §1
HOP-62 = experiment: Growth inhibition of human HOP62 cells at 10 uM after 48 hrs by SRB assay relative to control; details: HOP-62, 48 h, read-out: GI; how it was run: as §1
HOP-92 = experiment: Growth inhibition of human HOP92 cells at 10 uM after 48 hrs by SRB assay relative to control; details: HOP-92, 48 h, read-out: GI; how it was run: as §1
NCI-H522 = experiment: Growth inhibition of human NCI-H522 cells at 10 uM after 48 hrs by SRB assay relative to control; details: NCI-H522, 48 h, read-out: GI; how it was run: as §1
COLO 205 = experiment: Growth inhibition of human COLO205 cells at 10 uM after 48 hrs by SRB assay relative to control; details: COLO 205, 48 h, read-out: GI; how it was run: as §1
HCC 2998 = experiment: Growth inhibition of human HCC2998 cells at 10 uM after 48 hrs by SRB assay relative to control; details: HCC 2998, 48 h, read-out: GI; how it was run: as §1
HCT-116 = experiment: Growth inhibition of human HCT116 cells at 10 uM after 48 hrs by SRB assay relative to control; details: HCT-116, 48 h, read-out: GI; how it was run: as §1
HT-29 = experiment: Growth inhibition of human HT-29 cells at 10 uM after 48 hrs by SRB assay relative to control; details: HT-29, 48 h, read-out: GI; how it was run: as §1
SW-620 = experiment: Growth inhibition of human SW620 cells at 10 uM after 48 hrs by SRB assay relative to control; details: SW-620, 48 h, read-out: GI; how it was run: as §2
SF-539 = experiment: Growth inhibition of human SF539 cells at 10 uM after 48 hrs by SRB assay relative to control; details: SF-539, 48 h, read-out: GI; how it was run: as §1
SNB-19 = experiment: Growth inhibition of human SNB19 cells at 10 uM after 48 hrs by SRB assay relative to control; details: SNB-19, 48 h, read-out: GI; how it was run: as §2
SNB-75 = experiment: Growth inhibition of human SNB75 cells at 10 uM after 48 hrs by SRB assay relative to control; details: SNB-75, 48 h, read-out: GI; how it was run: as §2
U-251 = experiment: Growth inhibition of human U251 cells at 10 uM after 48 hrs by SRB assay relative to control; details: U-251, 48 h, read-out: GI; how it was run: as §2
Malme-3M = experiment: Growth inhibition of human MALME-3M cells at 10 uM after 48 hrs by SRB assay relative to control; details: read-out: GI; how it was run: as §1
MDA-MB-435 = experiment: Growth inhibition of human MDA-MB-435 cells at 10 uM after 48 hrs by SRB assay relative to control; details: MDA-MB-435, 48 h, read-out: GI; how it was run: as §1
SK-MEL-2 = experiment: Growth inhibition of human SK-MEL-2 cells at 10 uM after 48 hrs by SRB assay relative to control; details: SK-MEL-2, 48 h, read-out: GI; how it was run: as §1
SK-MEL-5 = experiment: Growth inhibition of human SK-MEL-5 cells at 10 uM after 48 hrs by SRB assay relative to control; details: SK-MEL-5, 48 h, read-out: GI; how it was run: as §1
UACC-62 = experiment: Growth inhibition of human UACC62 cells at 10 uM after 48 hrs by SRB assay relative to control; details: UACC-62, 48 h, read-out: GI; how it was run: as §2
OVCAR-3 = experiment: Growth inhibition of human OVCAR3 cells at 10 uM after 48 hrs by SRB assay relative to control; details: OVCAR-3, 48 h, read-out: GI; how it was run: as §1
OVCAR-4 = experiment: Growth inhibition of human OVCAR4 cells at 10 uM after 48 hrs by SRB assay relative to control; details: OVCAR-4, 48 h, read-out: GI; how it was run: as §1
NCI/ADR-RES = experiment: Growth inhibition of human NCI/ADR-RES cells at 10 uM after 48 hrs by SRB assay relative to control; details: read-out: GI; how it was run: as §1
786-0 = experiment: Growth inhibition of human 786-0 cells at 10 uM after 48 hrs by SRB assay relative to control; details: 786-0, 48 h, read-out: GI; how it was run: as §1
SN12C = experiment: Growth inhibition of human SN12C cells at 10 uM after 48 hrs by SRB assay relative to control; details: read-out: GI; how it was run: as §1
TK-10 = experiment: Growth inhibition of human TK10 cells at 10 uM after 48 hrs by SRB assay relative to control; details: TK-10, 48 h, read-out: GI; how it was run: as §2
UO-31 = experiment: Growth inhibition of human UO31 cells at 10 uM after 48 hrs by SRB assay relative to control; details: UO-31, 48 h, read-out: GI; how it was run: as §2
PC-3 = experiment: Growth inhibition of human PC3 cells at 10 uM after 48 hrs by SRB assay relative to control; details: PC-3, 48 h, read-out: GI; how it was run: as §1
Hs-578T = experiment: Growth inhibition of human Hs 578T cells at 10 uM after 48 hrs by SRB assay relative to control; details: read-out: GI; how it was run: as §1
BT-549 = experiment: Growth inhibition of human BT549 cells at 10 uM after 48 hrs by SRB assay relative to control; details: BT-549, 48 h, read-out: GI; how it was run: as §1
MDA-MB-468 = experiment: Growth inhibition of human MDA-MB-468 cells at 10 uM after 48 hrs by SRB assay relative to control; details: MDA-MB-468, 48 h, read-out: GI; how it was run: as §1

## COc1cc2oc(-c3cccc(C(=O)Nc4ccccc4)c3)cc(=O)c2c(OC)c1OC
HL-60(TB)
  inhibition of growth at 10 µM: 12.7%
K562
  inhibition of growth at 10 µM: 29.6%
MOLT-4
  inhibition of growth at 10 µM: 43.2%
SR
  inhibition of growth at 10 µM: 35.9%
A549
  inhibition of growth at 10 µM: 16.7%
HOP-62
  inhibition of growth at 10 µM: 13.7%
HOP-92
  inhibition of growth at 10 µM: 29.2%
NCI-H522
  inhibition of growth at 10 µM: 21.9%
COLO 205
  inhibition of growth at 10 µM: 2.76%
HCC 2998
  inhibition of growth at 10 µM: 1.29%
HCT-116
  inhibition of growth at 10 µM: 18.3%
HT-29
  inhibition of growth at 10 µM: 11.5%
SW-620
  inhibition of growth at 10 µM: -0.72%
SF-539
  inhibition of growth at 10 µM: 19.8%
SNB-19
  inhibition of growth at 10 µM: 4.37%
SNB-75
  inhibition of growth at 10 µM: 7.02%
U-251
  inhibition of growth at 10 µM: 9.89%
Malme-3M
  inhibition of growth at 10 µM: 12.5%
MDA-MB-435
  inhibition of growth at 10 µM: 8.87%
SK-MEL-2
  inhibition of growth at 10 µM: 15.4%
SK-MEL-5
  inhibition of growth at 10 µM: 35.3%
UACC-62
  inhibition of growth at 10 µM: 29.8%
OVCAR-3
  inhibition of growth at 10 µM: 12.3%
OVCAR-4
  inhibition of growth at 10 µM: 1.91%
NCI/ADR-RES
  inhibition of growth at 10 µM: 18.2%
786-0
  inhibition of growth at 10 µM: 7.46%
SN12C
  inhibition of growth at 10 µM: 27.3%
TK-10
  inhibition of growth at 10 µM: 8.98%
UO-31
  inhibition of growth at 10 µM: 35.6%
PC-3
  inhibition of growth at 10 µM: 29%
Hs-578T
  inhibition of growth at 10 µM: 8%
BT-549
  inhibition of growth at 10 µM: 24.2%
MDA-MB-468
  inhibition of growth at 10 µM: 9.98%
